Laboratory results from paper PMC3904296 (Journal of medicinal chemistry, 2013).

Assays:
[1] = molecular target: CB1Rs endogenously expressed in Neuro2A cells (Mus musculus, UniProt P47746); assay: Adenylyl cyclase assay in Neuro2A cells; type: cell-based; conditions: for antagonism of AC-inhibition produced by the CB1R full agonist 3: 1 μM concentration of antagonist, 10^−7 M concentration of 3, Figure 3B; for inhibition of AC-activity via CB1Rs (concentration-effect curves): Neuro2A cells, Figure 3A
CB1Rs endogenously expressed in Neuro2A cells, sequence (P47746 whole entry): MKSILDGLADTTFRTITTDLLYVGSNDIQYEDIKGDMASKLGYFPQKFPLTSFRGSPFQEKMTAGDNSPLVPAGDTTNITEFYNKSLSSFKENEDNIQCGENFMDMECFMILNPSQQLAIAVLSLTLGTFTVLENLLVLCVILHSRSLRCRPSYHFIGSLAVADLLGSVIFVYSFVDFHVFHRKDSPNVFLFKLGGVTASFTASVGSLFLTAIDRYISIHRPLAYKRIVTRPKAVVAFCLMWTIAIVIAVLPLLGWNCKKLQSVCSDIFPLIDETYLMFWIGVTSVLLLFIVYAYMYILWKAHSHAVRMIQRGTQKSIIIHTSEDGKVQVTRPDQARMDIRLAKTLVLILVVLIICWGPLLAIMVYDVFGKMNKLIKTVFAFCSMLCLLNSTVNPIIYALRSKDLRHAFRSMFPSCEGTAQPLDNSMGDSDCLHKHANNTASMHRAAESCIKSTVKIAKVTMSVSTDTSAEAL

CB2Rs in CHO-hCB2 cells = CB2Rs in CHO-hCB2 cells (Homo sapiens, UniProt P34972); assay: Adenylyl cyclase assay in CHO-hCB2 cells; type: cell-based; conditions: Figure 4A
CB2Rs in CHO-hCB2 cells, sequence (P34972 whole entry): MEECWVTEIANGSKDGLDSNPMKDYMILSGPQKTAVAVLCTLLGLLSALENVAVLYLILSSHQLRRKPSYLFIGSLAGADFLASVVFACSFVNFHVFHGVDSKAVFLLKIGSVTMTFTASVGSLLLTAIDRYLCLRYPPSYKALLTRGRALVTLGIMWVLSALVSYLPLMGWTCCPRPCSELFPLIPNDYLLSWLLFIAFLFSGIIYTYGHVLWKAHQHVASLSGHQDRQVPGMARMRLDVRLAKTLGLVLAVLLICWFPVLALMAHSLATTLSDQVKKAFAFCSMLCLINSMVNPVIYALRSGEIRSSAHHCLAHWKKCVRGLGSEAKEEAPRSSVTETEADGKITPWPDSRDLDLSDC

CHO-WT cells = assay: Adenylyl cyclase assay in CHO-WT cells not expressing CB2Rs; type: cell-based; conditions: Figure 4B
male NIH Swiss mice [2] = assay: Oral EtOH self-administration; type: in vivo; conditions: 10 mg/kg i.p. daily for 10 days
CB1Rs = conditions: cited from earlier work
male NIH Swiss mice [3] = assay: Thermoregulation assay; type: in vivo; conditions: 10 mg/kg intraperitoneal, Figure 5
Method in brief: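 Under isoflurane, a glass-encapsulated radiotelemetry probe was implanted in the peritoneal cavity. Mice recovered at least 7 days and were housed singly. On test days they were weighed, and baseline core temperature was recorded for at least 1 h. Drug or equal-volume vehicle was then injected, 4–8 mice per group. […] Data are mean ± SEM, analysed by one-way ANOVA with Tukey post-test.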

Structure (SMILES) | antagonism of AC-inhibition produced by the CB1R full agonist 3 [1] | inhibition of AC-activity via CB1Rs (concentration-effect curves) [1] | inhibition of AC-activity at CB2Rs (concentration-effect curves) (CB2Rs in CHO-hCB2 cells) | modification of AC-activity in CHO-WT cells (CHO-WT cells) | EtOH preference (two-bottle choice, 10% EtOH vs water) (male NIH Swiss mice [2]) | body weight across the treatment period (male NIH Swiss mice [2]) | total fluid consumption (male NIH Swiss mice [2]) | intrinsic activity at CB1Rs in [35S]GTPγS functional assay (CB1Rs) | hypothermic effect (core body temperature) (male NIH Swiss mice [3])
CCCCn1cc(Cc2cccc3ccccc23)c2cccc(OC)c21 [Compound 27, 1-Butyl-7-methoxy-3-(naphthalen-1-ylmethyl)-1H-indole] | antagonize AC-inhibition produced by CB1R-agonist | very little inhibition of AC-activity | 40–50% | neither 27 nor 30 significantly modified AC-activity | reduced EtOH preference | did not decrease body weight | without affecting total fluid consumption |  | 
CC1=CC[C@@H]2[C@@H](C1)c1c(O)cc(CC#CCCCNS(C)(=O)=O)cc1OC2(C)C [Compound O-2050, reference compound] | significantly antagonized AC-inhibition |  |  |  |  |  |  |  | 
CCCCn1cc(C(=O)c2cccc3ccccc23)c2cccc(O)c21 [Compound 4, reference compound] |  | 50–60% |  |  |  |  |  | lacks intrinsic activity | 
CCCCn1cc(-c2ccc3ccccc3c2)c2cccc(OC)c21 [Compound 30, 1-Butyl-7-methoxy-3-(naphthalen-2-yl)-1H-indole] | antagonize AC-inhibition produced by CB1R-agonist | very little inhibition of AC-activity | 40–50% | neither 27 nor 30 significantly modified AC-activity | reduced EtOH preference | did not decrease body weight | without affecting total fluid consumption |  | 
CCCCn1cc(C(=O)c2cccc3ccccc23)c2ccccc21 [Compound 3, (1-butyl-1H-indol-3-yl)(naphthalen-1-yl)methanone] |  |  |  |  |  |  |  |  | elicited a profound hypothermic effect
Cc1c(C(=O)NN2CCCCC2)nn(-c2ccc(Cl)cc2Cl)c1-c1ccc(Cl)cc1 [rimonabant, reference compound] |  |  |  |  | decreased EtOH preference | decreased body weight | without altering total fluid intake |  | 
